From ChEMBL document CHEMBL1157349, “2-Substituted piperazine-derived imidazole carboxamides as potent and selective CCK1R agonists for the treatment of obesity” (Bioorg Med Chem Lett, 2008)

Experiments:
[1] = target: T1, Cholecystokinin receptor type A (Homo sapiens) (UniProt P32238); assay: Agonist activity at human CCK1 receptor relative to cholecystokinin 8; format: functional
T1 sequence (whole entry): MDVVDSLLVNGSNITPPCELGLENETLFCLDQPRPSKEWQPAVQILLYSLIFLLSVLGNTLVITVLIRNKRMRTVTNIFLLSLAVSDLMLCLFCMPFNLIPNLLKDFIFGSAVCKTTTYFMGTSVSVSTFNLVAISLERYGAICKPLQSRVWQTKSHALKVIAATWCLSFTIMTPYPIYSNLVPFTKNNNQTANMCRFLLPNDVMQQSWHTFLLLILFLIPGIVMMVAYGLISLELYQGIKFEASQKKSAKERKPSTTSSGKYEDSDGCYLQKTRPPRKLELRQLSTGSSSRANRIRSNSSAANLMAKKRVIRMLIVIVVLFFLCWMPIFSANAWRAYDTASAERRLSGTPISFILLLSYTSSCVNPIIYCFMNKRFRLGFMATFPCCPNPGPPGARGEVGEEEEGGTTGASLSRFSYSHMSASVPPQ

[2] = target: T2, Cholecystokinin receptor type A (Homo sapiens, UniProt P32238); assay: Agonist activity at human CCK1 receptor; format: functional
T2 sequence (P32238 whole entry): T1 sequence (whole entry)
Method in brief: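 Human CCK1 receptor agonism measured in a CCK_IP3 functional assay with NFAT read-out. Values are means of ≥3 experiments, with standard deviations <75% of the average.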

[3] = target: T2, Cholecystokinin receptor type A; assay: Inhibition of human CCK1 receptor
[4] = Tmax in mouse at 1 mg/kg, iv and 10 mg/kg, po; format: ADME, organism-based; details: in vivo
Mus musculus [5] = assay: AUC in mouse at 10 mg/kg, po; format: ADME, organism-based, Plasma; set-up: dose 10 mg/kg, route oral; details: in vivo
Mus musculus [6] = assay: Suppression of 18 hrs overnight food intake in mouse at 3 mg/kg, po relative to control; format: functional
Method in brief: (§1)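 Lean mice were dosed orally in 10% Tw80 in water. Overnight food intake was measured and expressed relative to vehicle-dosed mice.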

[7] = target: T3, Cholecystokinin receptor type A (Mus musculus) (UniProt O08786); assay: Agonist activity at mouse CCK1 receptor relative to cholecystokinin 8; format: functional
T3 sequence (whole entry): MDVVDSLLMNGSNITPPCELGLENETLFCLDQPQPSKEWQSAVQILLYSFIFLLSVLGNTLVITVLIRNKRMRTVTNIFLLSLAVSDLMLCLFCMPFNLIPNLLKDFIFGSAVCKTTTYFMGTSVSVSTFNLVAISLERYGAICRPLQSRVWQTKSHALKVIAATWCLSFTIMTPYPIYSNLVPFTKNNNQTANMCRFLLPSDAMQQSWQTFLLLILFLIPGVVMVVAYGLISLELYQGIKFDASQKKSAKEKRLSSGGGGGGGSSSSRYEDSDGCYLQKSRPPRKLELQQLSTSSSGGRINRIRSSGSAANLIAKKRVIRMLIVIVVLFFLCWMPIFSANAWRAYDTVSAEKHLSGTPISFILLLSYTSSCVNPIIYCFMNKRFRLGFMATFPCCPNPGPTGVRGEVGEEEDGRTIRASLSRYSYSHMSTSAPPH

Mus musculus [8] = assay: Suppression of 18 hrs overnight food intake in mouse at 0.3 mg/kg, po relative to control; format: functional; method in brief: as §1
[9] = target: T4, Cholecystokinin receptor type A (Mus musculus, UniProt O08786); assay: Agonist activity at mouse CCK1 receptor; format: functional
T4 sequence (O08786 whole entry): T3 sequence (whole entry)
Method in brief: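 Mouse CCK1 receptor agonism measured in a CCK_IP3 functional assay in K1 cells. Values are means of ≥3 experiments, with standard deviations <75% of the average.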

Mus musculus [10] = assay: Suppression of 48 hrs overnight food intake in wild type mouse at 3 mg/kg, po relative to control; format: functional
Method in brief: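 Wild-type and CCK1R^-/- mice received an oral dose of 3 mpk. Food intake was measured at 18 h and 48 h and compared with vehicle.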

[11] = Volume of distribution in mouse at 1 mg/kg, iv and 10 mg/kg, po; format: ADME, organism-based; details: in vivo
[12] = Half life in mouse at 1 mg/kg, iv and 10 mg/kg, po; format: ADME, organism-based; details: in vivo
[13] = Cmax in mouse at 10 mg/kg, po; format: ADME, organism-based; set-up: dose 10 mg/kg, route oral; details: in vivo
Mus musculus [14] = assay: Oral bioavailability in mouse at 10 mg/kg; format: ADME, organism-based; details: in vivo
Mus musculus [15] = species on record: Mus musculus; assay: Gastrointestinal toxicity in wild type mouse; format: organism-based; details: in vivo
Mus musculus [16] = species on record: Mus musculus; assay: Gastrointestinal toxicity in CCK1 receptor deficient mouse; format: organism-based; details: in vivo

SMILES | Activity [1] [%] | EC50 [2] [pM] | IC50 [3] [pM] | other results
CCOc1cccc(-n2cc(C(=O)N3CCN(c4cc(C(=O)O)c5ccccc5c4)C[C@H]3CNC(=O)NC)nc2-c2ccc(C)cc2F)c1 | 90 | 74 | 97 | 
CCOc1cccc(-n2cc(C(=O)N3CCN(c4cnc5ccccc5c4)C[C@H]3CNS(C)(=O)=O)nc2-c2ccc(C)cc2)c1 | 117 | 460 | 730 | 
CCOc1cccc(-n2cc(C(=O)N3CCN(c4cnc5ccccc5c4)C[C@@H]3CNC(=O)NC)nc2-c2ccc(C)cc2)c1 | 70 | 160 | 560 | 
CCOc1cccc(-n2cc(C(=O)N3CCN(c4cc(C(=O)O)c5ccccc5c4)C[C@@H]3CNC(C)=O)nc2-c2ccc(C)cc2)c1 | 67 | 40 | 80 | 
CCOc1cccc(-n2cc(C(=O)N3CCN(c4cc(C(=O)O)c5ccccc5c4)C[C@@H]3COCC(=O)O)nc2-c2ccc(C)cc2)c1 | 85 | 97 | 140 | 
CCOc1cccc(-n2cc(C(=O)N3CCN(c4cc(C(=O)O)c5ccccc5c4)C[C@@H]3CNC(=O)NC)nc2-c2ccc(C)cc2)c1 | 74 | 130 | 80 | 
CCOc1cccc(-n2cc(C(=O)N3CCN(c4cnc5ccccc5c4)C[C@@H]3CNS(C)(=O)=O)nc2-c2ccc(C)cc2)c1 | 100 | 210 | 430 | 
CCOc1cccc(-n2cc(C(=O)N3CCN(c4cnc5ccccc5c4)C[C@H]3COC(C)=O)nc2-c2ccc(C)cc2)c1 | 118 | 770 | 470 | 
CCOc1cccc(-n2cc(C(=O)N3CCN(c4cnc5ccccc5c4)C[C@H]3CNC(C)=O)nc2-c2ccc(C)cc2)c1 | 104 | 97 | 390 | 
CCOc1cccc(-n2cc(C(=O)N3CCN(c4cc(C(=O)O)c5ccccc5c4)CC3)nc2-c2ccc(C)cc2F)c1 |  | 55 | 40 | Tmax [4]: 0.6 h; AUC (Mus musculus [5]): 0.61 µM·h; Activity (Mus musculus [6]): 86%; Activity [7]: 56%; Activity (Mus musculus [8]): 13%
CCOc1cccc(-n2cc(C(=O)N3CCN(c4cc(C(=O)O)c5ccccc5c4)C[C@H]3CNC(C)=O)nc2-c2ccc(C)cc2F)c1 | 70 | 33 | 58 | EC50 [9]: 130 pM; Activity (Mus musculus [6]): 18%; Activity [7]: 77%
CCOc1cccc(-n2cc(C(=O)N3CCN(c4cnc5ccccc5c4)C[C@@H]3COCC(=O)O)nc2-c2ccc(C)cc2)c1 | 96 | 97 | 39 | EC50 [9]: 500 pM; Activity [7]: 84%
CCOc1cccc(-n2cc(C(=O)N3CCN(c4cc(C(=O)O)c5ccccc5c4)C[C@@H]3C(=O)NC(C)C)nc2-c2ccc(C)cc2)c1 | 94 | 82 | 110 | 
CCOc1cccc(-n2cc(C(=O)N3CCN(c4cc(C(=O)O)c5ccccc5c4)CC3)nc2-c2ccc(C)cc2)c1 |  |  |  | Tmax [4]: 6.7 h; AUC (Mus musculus [5]): 0.39 µM·h; Activity (Mus musculus [6]): 82%; Activity [7]: 103%; Activity (Mus musculus [8]): 18%
CCOc1cccc(-n2cc(C(=O)N3CCN(c4cnc5ccccc5c4)C[C@H]3C(=O)NCC(=O)O)nc2-c2ccc(C)cc2)c1 | 82 | 89 | 18 | EC50 [9]: 110 pM; Activity [7]: 99%
CCOc1cccc(-n2cc(C(=O)N3CCN(c4cc(C(=O)O)c5ccccc5c4)C[C@H]3CNS(C)(=O)=O)nc2-c2ccc(C)cc2F)c1 | 97 | 100 | 67 | 
CCOc1cccc(-n2cc(C(=O)N3CCN(c4cnc5ccccc5c4)C[C@@H]3CNC(C)=O)nc2-c2ccc(C)cc2)c1 | 91 | 100 | 250 | 
CCOc1cccc(-n2cc(C(=O)N3CCN(c4cc(C(=O)O)c5ccccc5c4)C[C@H]3COCC(=O)O)nc2-c2ccc(C)cc2F)c1 | 106 | 34 | 41 | 
CCOc1cccc(-n2cc(C(=O)N3CCN(c4cnc5ccccc5c4)C[C@H]3C(=O)NC(C)C)nc2-c2ccc(C)cc2)c1 | 102 | 140 | 240 | 
CCOc1cccc(-n2cc(C(=O)N3CCN(c4cnc5ccccc5c4)C[C@H]3COCC(=O)O)nc2-c2ccc(C)cc2)c1 | 93 | 65 | 52 | 
CCOc1cccc(-n2cc(C(=O)N3CCN(c4cc(C(=O)O)c5ccccc5c4)C[C@@H]3CNS(C)(=O)=O)nc2-c2ccc(C)cc2)c1 | 72 | 95 | 120 | 
CCOc1cccc(-n2cc(C(=O)N3CCN(c4cnc5ccccc5c4)C[C@@H]3C(=O)NC(C)C)nc2-c2ccc(C)cc2)c1 | 87 | 180 | 210 | 
CCOc1cccc(-n2cc(C(=O)N3CCN(c4cc(C(=O)O)c5ccccc5c4)C[C@H]3C(=O)NC(C)C)nc2-c2ccc(C)cc2F)c1 | 94 | 71 | 10 | Activity (Mus musculus [10]): 85%; Vd [11]: 0.42 L/kg; EC50 [9]: 34 pM; half-life [12]: 2.3 h; Cmax [13]: 180 nM; F (Mus musculus [14]): 4%; Tmax [4]: 8 h; AUC (Mus musculus [5]): 0.1 µM·h; Activity (Mus musculus [6]): 92%; Activity (Mus musculus [15]): Toxic; Activity [7]: 94%; Activity (Mus musculus [8]): 32%; Activity (Mus musculus [16]): Non-toxic
CCOc1cccc(-n2cc(C(=O)N3CCN(c4cc(C(=O)O)c5ccccc5c4)C[C@H]3C(=O)NC(C)C)nc2-c2ccc(C)cc2)c1 | 103 | 53 | 16 | Vd [11]: 3.7 L/kg; EC50 [9]: 110 pM; half-life [12]: 2.5 h; Cmax [13]: 180 nM; F (Mus musculus [14]): 11%; Tmax [4]: 5.5 h; AUC (Mus musculus [5]): 0.15 µM·h; Activity (Mus musculus [6]): 45%; Activity [7]: 110%; Activity (Mus musculus [8]): 19%
CCOc1cccc(-n2cc(C(=O)N3CCN(c4cnc5ccccc5c4)C[C@@H]3COC(C)=O)nc2-c2ccc(C)cc2)c1 | 104 | 250 | 240 | 
